Measured values taken from article PMC5529739 (CPT: Pharmacometrics & Systems Pharmacology, 2017).

Columns and labels:
[1] = Population PK model of selexipag and ACT-333679 in PAH patients; format: in vivo, human; conditions: for Vd/F: human, plasma, oral; for AUC over a dosing interval at steady state, higher in PAH patients than in healthy subjects: patient model vs healthy subject model
[2] = system: human IP receptor; conditions: human pulmonary arterial smooth muscle cells, cellular shape change; cited from earlier work
[3] = system: platelet aggregation; conditions: clinically relevant concentrations, healthy subjects; cited from earlier work
[4] = range 100–1,800 μg; cited from earlier work
[5] = format: in vivo, human
How it was run: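 Oral b.i.d. dosing titrated in 200 μg steps to each patient's tolerated dose, max 1,600 μg b.i.d. Trough plasma samples at baseline and weeks 4–52, plus one week-16 window sample. Model-predicted steady-state AUC at the individual maintenance dose gave AUCcombined (1/38 parent + 37/38 metabolite); placebo exposure was set to 2.5 ng/mL. Lab values were averaged per subject over weeks 8–52, not imputed, and fitted by log-linear regression on log10 exposure and baseline.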

[6] = cited from earlier work
[7] = PAH patients, population estimate
[8] = body weight 96 kg vs reference patient 70 kg
[9] = total bilirubin 5 μmol/L vs reference 10 μmol/L
[10] = total bilirubin 25 μmol/L vs reference 10 μmol/L

CC(C)N(CCCCOCC(=O)O)c1cnc(-c2ccccc2)c(-c2ccccc2)n1 [ACT‐333679]
k43, transfer rate constant peripheral to central compartment ACT-333679 [1, 7]: 0.18 h⁻¹
AUCss, covariate effect on exposure over a steady-state dosing interval [1, 8]: −10%
Vd/F [1]: 4.65 L
AUCss, covariate effect on exposure over a steady-state dosing interval ([1]; male vs female): −13%
AUC over a dosing interval at steady state, higher in PAH patients than in healthy subjects [1]: 20%
Body weight on Vm/F, covariate effect ([1]; power coefficient, Vm=Vm,pop (bw/70)^coefficient): 0.88
AUCss, covariate effect on exposure over a steady-state dosing interval [1, 9]: −20%
AUCss, covariate effect on exposure over a steady-state dosing interval [1, 10]: +30%
Potency in activating the human IP receptor relative to selexipag [2]: 37 fold
Effect on platelet aggregation [3]: no effect

CC(C)N(CCCCOCC(=O)NS(C)(=O)=O)c1cnc(-c2ccccc2)c(-c2ccccc2)n1 [selexipag, Selexipag]
Dose proportionality of PK [4]: dose‐proportional
k12, transfer rate constant central to peripheral compartment selexipag [1, 7]: 0.09 h⁻¹
k21, transfer rate constant peripheral to central compartment selexipag [1, 7]: 0.06 h⁻¹
ka, absorption rate constant [1, 7]: 0.71 h⁻¹
kmet, metabolism rate constant selexipag to ACT-333679 [1, 7]: 0.67 h⁻¹
CL/F, apparent selexipag clearance ([1]; PAH patients, population estimate, 70 kg, total bilirubin 10 μmol/L): 19.10 L/h
AUCss, covariate effect on exposure over a steady-state dosing interval ([1]; body weight 51 kg vs reference patient 70 kg): +30%
AUCss, covariate effect on exposure over a steady-state dosing interval [1, 8]: −20%
Vd/F [1]: 12.9 L
AUCss, covariate effect on exposure over a steady-state dosing interval ([1]; male vs female): No change
AUC over a dosing interval at steady state, higher in PAH patients than in healthy subjects [1]: 30%
Total bilirubin on CL/F, covariate effect ([1]; power coefficient, CL=CLpop (bilirubin/10)^coefficient, bilirubin at baseline): −0.40
Body weight on CL/F, covariate effect ([1]; power coefficient, CL=CLpop (bw/70)^coefficient): 0.61
Body weight on Vp/F, covariate effect ([1]; power coefficient, Vp=Vp,pop (bw/70)^coefficient): 1.2
AUCss, covariate effect on exposure over a steady-state dosing interval [1, 9]: −20%
AUCss, covariate effect on exposure over a steady-state dosing interval [1, 10]: +30%
Effect on platelet aggregation [3]: no effect
Probability of a treatment-emergent AE of hemorrhage and gastrointestinal hemorrhage: relationship to exposure ([5]; AUCcombined at steady state): no statistically significant relationship to exposure
Total bilirubin, model-predicted ([5]; at the highest exposure, 12.03 μmol/L with placebo): 10.58 µmol/L
Hemoglobin, model-predicted ([5]; at the highest exposure, 138.84 G/L with placebo): 134.58 G/L
Plasma NT pro-BNP, model-predicted ([5]; at the highest exposure, 667 with no exposure (placebo)): 475 ng/mL
6-MWD at steady state, model-predicted ([5]; at the highest predicted steady-state exposure, reference patient, 369 m on placebo): 392 m
Hazard ratio for a primary endpoint event (death or a complication associated with underlying PAH) vs placebo ([6]; 99% confidence interval 0.46–0.78, P < 0.001): 0.6
NT pro-BNP levels in the presence of selexipag [6]: significantly lower
6-MWD difference between placebo and selexipag ([6]; week 26, across doses): 12 m
